Experimental data reported in ChEMBL document CHEMBL3758142, “Synthesis and antimalarial activity of quinones and structurally-related oxirane derivatives” (Eur J Med Chem, 2016).

How the values were obtained:
[1] = tested on: MRC5; test: Cytotoxicity against human MRC5 cells assessed as cell growth inhibition after 48 hrs by alamar blue assay; assay type: cell-based; conditions: MRC5, 48 h
Summary of the method: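 Human MRC-5 fibroblasts kept in DMEM with 10% FBS, 2 mM glutamine, streptomycin and penicillin at 37 °C, 5% CO2. Seeded at 2.5 × 10⁴ cells/well, 24 h, then DMSO-dissolved compounds diluted in medium were added; control wells held 0.1% DMSO final. Exposure 48 h; Alamar Blue added for the last 3 h; fluorescence read at 530–560 nm excitation.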

[2] = tested on: Plasmodium falciparum; test: Antimalarial activity against chloroquine-sensitive NF54 isolated Plasmodium falciparum 3D7 infected in erythrocytes assessed as inhibition of parasitic growth after 48 hrs by optical microscopy; assay type: functional, organism-based; conditions: 3D7, 48 h
Summary of the method: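 P. falciparum 3D7 in erythrocytes at 1% initial parasitemia, 2% hematocrit. Samples dissolved in DMSO at 10 mg/mL stock, diluted in complete medium to seven test concentrations. Each dilution tested in triplicate; 48 h at 37 °C. Growth inhibition read by optical microscopy of well contents.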

[3] = Selectivity index, ratio of IC50 for MRC5 cells to IC50 for chloroquine-sensitive NF54 isolated Plasmodium falciparum 3D7; assay type: toxicity, cell-based; conditions: human; read-out: Ratio IC50

SMILES	IC50 [1] [µM]	IC50 [2] [µM]	selectivity ratio [3]
NC1=CC(=O)c2ccccc2C1=O	322	5.14	63
O=C1C=C(Nc2ccccc2)C(=O)c2ccccc21	> 100	6.3	> 15
O=C1C(Cl)=C(Cl)C2(CO2)c2ccccc21 (stereo not given)	92.5	6.22	15
O=C1C(Cl)=C(Cl)C(=O)C(Cl)=C1Cl [CHLORANIL]	> 100	22.4	> 4.4
O=C1C(Cl)=C(Cl)C(=O)c2ccccc21 [Dichlon]	98.2	13.9	7.2
CC1(C)CCC2=C(O1)C(=O)c1ccccc1C2=O [ALPHA-LAPACHONE]	> 100	> 50	–
O=C1C(Cl)=C(Cl)C2(CO2)C(Cl)=C1Cl	368	3.95	93
COc1c(Cl)c(Cl)c(OC)c(C#N)c1C#N	> 100	> 50	–
N#CC1=C(C#N)C(=O)C(Cl)=C(Cl)C1=O	> 100	> 50	–
COC1=CC(=O)c2ccccc2C12CO2 (stereo not given)	116	> 50	< 2.3
CC1(C)CCC2=C(O1)C1(CO1)c1ccccc1C2=O (stereo not given)	> 100	3.71	> 27
C=CCOC1=CC(=O)c2ccccc2C1=O	64.8	5.18	12
CC1(C)CC2=C(O1)C1(CO1)c1ccccc1C2=O (stereo not given)	55.7	> 50	< 1.1
COC1=CC(=O)c2ccccc2C1=O [2-Methoxy-1,4-naphthoquinone]	5.2	> 50	< 0.1
O=C1C=C(Nc2ccccc2)C2(CO2)c2ccccc21 (stereo not given)	135	> 50	< 2.7
C=CCOC1=CC(=O)c2ccccc2C12CO2 (stereo not given)	26.4	> 50	< 0.53
CC1(C)CC2=C(O1)C(=O)c1ccccc1C2=O	56.1	> 50	< 1.1
NC1=CC(=O)c2ccccc2C12CO2 (stereo not given)	> 100	> 50	–
